{"source": "paper PMC7261135", "about": "(Journal of medicinal chemistry, 2020)", "key": {"[1]": {"test": "in vitro plasma stability", "type": "in vitro ADME", "conditions": "rat plasma (rat serum)", "method_in_brief": "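Test compound incubated in rat serum, with diltiazem run alongside as assay QC control.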"}, "[2]": {"test": "solution stability at pH 5.0, 7.4, 9.4", "type": "physicochemical"}, "mGluR4 [3]": {"target": "T1, mGluR4 (Rattus norvegicus, UniProt P31423)", "T1 sequence (P31423 33-912)": "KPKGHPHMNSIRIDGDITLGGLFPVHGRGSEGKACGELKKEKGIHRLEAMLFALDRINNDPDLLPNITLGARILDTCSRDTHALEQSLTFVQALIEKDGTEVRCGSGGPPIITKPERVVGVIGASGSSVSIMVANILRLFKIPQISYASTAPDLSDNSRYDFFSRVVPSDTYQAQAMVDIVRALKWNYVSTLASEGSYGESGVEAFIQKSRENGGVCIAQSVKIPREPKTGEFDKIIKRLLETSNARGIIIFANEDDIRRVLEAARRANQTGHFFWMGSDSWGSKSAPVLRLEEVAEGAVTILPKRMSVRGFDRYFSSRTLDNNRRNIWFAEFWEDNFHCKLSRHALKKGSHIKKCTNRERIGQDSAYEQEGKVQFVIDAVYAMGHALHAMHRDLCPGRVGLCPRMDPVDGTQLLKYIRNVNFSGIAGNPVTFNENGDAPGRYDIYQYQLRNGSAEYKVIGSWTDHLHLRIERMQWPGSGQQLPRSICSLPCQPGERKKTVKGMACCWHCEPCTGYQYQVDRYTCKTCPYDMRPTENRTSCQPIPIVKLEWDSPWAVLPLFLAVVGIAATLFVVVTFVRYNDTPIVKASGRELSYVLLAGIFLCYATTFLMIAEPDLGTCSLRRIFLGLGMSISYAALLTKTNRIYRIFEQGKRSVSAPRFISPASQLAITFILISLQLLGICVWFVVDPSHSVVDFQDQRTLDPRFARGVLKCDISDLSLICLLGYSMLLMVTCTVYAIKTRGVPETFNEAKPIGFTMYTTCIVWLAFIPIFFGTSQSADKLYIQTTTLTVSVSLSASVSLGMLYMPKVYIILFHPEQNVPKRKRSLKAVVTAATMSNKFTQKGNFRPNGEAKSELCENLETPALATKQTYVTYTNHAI", "test": "PET blocking studies of [^18F]15 binding", "type": "in vivo, Sprague Dawley rats", "conditions": "rats", "method_in_brief": "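Male Sprague Dawley rats under isoflurane/nitrous oxide (1.0–1.5% isoflurane) with a tail-vein catheter. Blocker 1, 2 or 3 mg/kg in saline with 10% DMSO, 5% Tween-20, 85% PBS, given 1 min before iv tracer (18–34 MBq). Dynamic PET 60 min, CT for attenuation correction, MLEM reconstruction. Regional time-activity curves; blocking as percent change from baseline scans.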"}, "mGluR4 [4]": {"target": "T2, mGluR4 (Homo sapiens, UniProt Q14833)", "T2 sequence (Q14833 33-912)": "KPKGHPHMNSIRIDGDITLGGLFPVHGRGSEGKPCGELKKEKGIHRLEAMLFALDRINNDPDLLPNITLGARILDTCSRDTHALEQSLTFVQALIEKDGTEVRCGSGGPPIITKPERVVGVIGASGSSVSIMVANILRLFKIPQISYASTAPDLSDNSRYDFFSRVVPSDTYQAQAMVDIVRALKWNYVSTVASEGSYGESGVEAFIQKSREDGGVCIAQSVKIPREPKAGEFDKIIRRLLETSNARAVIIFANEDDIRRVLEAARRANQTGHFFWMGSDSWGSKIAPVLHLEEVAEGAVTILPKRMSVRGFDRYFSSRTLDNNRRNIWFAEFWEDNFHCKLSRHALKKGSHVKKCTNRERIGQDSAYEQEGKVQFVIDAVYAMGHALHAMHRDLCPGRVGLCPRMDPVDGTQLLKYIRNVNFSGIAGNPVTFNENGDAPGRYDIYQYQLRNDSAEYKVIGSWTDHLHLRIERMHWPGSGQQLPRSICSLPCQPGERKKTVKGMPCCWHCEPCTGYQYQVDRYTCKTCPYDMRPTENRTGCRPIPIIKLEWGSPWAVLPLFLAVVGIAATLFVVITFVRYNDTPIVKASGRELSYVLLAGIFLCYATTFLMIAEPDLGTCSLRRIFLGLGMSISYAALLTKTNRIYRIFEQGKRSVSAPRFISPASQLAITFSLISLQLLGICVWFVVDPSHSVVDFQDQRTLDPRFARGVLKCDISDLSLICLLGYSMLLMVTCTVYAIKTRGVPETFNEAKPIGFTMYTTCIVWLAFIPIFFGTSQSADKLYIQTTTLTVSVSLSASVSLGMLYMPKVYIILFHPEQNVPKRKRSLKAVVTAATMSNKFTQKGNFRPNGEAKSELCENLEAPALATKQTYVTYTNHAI", "test": "competitive binding assay with [^3H]4 in mGluR4 transfected CHO cells"}, "[5]": {"test": "liver microsomal stability", "type": "in vitro ADME, rat"}, "mGluR4 [6]": {"target": "T2, mGluR4", "test": "mGluR4 Gi fold shift assay", "type": "cell-based", "method_in_brief": "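Split-luciferase GloSensor cAMP biosensor read-out of Gi-coupled mGluR4 signalling. L-SOP concentration-response curves were run with test compound at 3.0 μM and the leftward shift measured; efficacy given relative to glutamate maximum. Data from NIMH PDSP, averaged over at least three independent determinations run in triplicate.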"}, "[7]": {"test": "Log D7.4, scaled-down shake flask method using [^18F]15", "type": "physicochemical", "conditions": "octanol/phosphate buffer, pH 7.4", "method_in_brief": "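Radiolabelled test compound (74 kBq) was partitioned between octanol and pH 7.4 phosphate buffer, vortexed 2 min and centrifuged 2 min, and both phases were sampled. An octanol aliquot went into fresh octanol/buffer and the cycle was repeated to give six sets. Gamma counting; Log D = log(octanol counts × 10 / buffer counts).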"}, "mGluR4 [8]": {"target": "T1, mGluR4", "test": "PET imaging of [^18F]15, baseline", "type": "in vivo, Sprague Dawley rats", "conditions": "rats"}, "[9]": {"test": "ex vivo biodistribution of [^18F]15", "type": "in vivo", "conditions": "male Sprague Dawley rats"}, "[10]": {"conditions": "rat liver microsomes with NADPH"}}, "note": "Like-named read-outs stand apart in the source and are kept apart here.", "data": [{"smiles": "COc1cc(NC(=O)c2ccccn2)ccc1Cl", "note": "[Compound 4]", "values": [{"measurement": "The plasma stability: The intact ± SEM at 120 (min%)", "setting": "[1]", "value": "98.2 ± 6.3", "unit": "%"}, {"measurement": "The solution stability: The intact ± SEM at 120 min", "setting": "[2]; pH = 5.0", "value": "92.7 ± 3.1", "unit": "%"}, {"measurement": "The solution stability: The intact ± SEM at 120 min", "setting": "[2]; pH = 7.4", "value": "97.3 ± 1.1", "unit": "%"}, {"measurement": "The solution stability: The intact ± SEM at 120 min", "setting": "[2]; pH = 9.4", "value": "89.1 ± 2.1", "unit": "%"}]}, {"smiles": "CSc1cc(NC(=O)c2ccccn2)ccc1Cl", "note": "[Compound 13]", "values": [{"measurement": "blocking of [^18F]15 binding in striatum", "setting": "mGluR4 [3]; blocking agent 1 mg/kg", "value": 18, "unit": "%"}, {"measurement": "blocking of [^18F]15 binding in striatum", "setting": "mGluR4 [3]; blocking agent 2 mg/kg", "value": 20, "unit": "%"}, {"measurement": "blocking of [^18F]15 binding in striatum", "setting": "mGluR4 [3]; blocking agent 3 mg/kg", "value": 28, "unit": "%"}, {"measurement": "blocking of [^18F]15 binding in the whole brain", "setting": "mGluR4 [3]; blocking agent 1, 2 or 3 mg/kg, 1 min before tracer", "value": "22–25%"}, {"measurement": "IC50", "setting": "mGluR4 [4]; read-out: IC50±SE, mGluR4 transfected CHO cells, 2 nM [^3H]4, test compound 0.01 nM to 10 μM", "value": "3.5 ± 0.7", "unit": "nM"}, {"measurement": "The plasma stability: The intact ± SEM at 120 (min%)", "setting": "[1]", "value": "91.5 ± 2.5", "unit": "%"}, {"measurement": "The microsome stability Clint", "setting": "[5]; [10]", "value": 54.8, "unit": "μL/min /mg protein"}, {"measurement": "The microsome stability t1/2", "setting": "[5]; [10]", "value": 25.3, "unit": "min"}, {"measurement": "The solution stability: The intact ± SEM at 120 min", "setting": "[2]; pH = 5.0", "value": "85.9 ± 0.8", "unit": "%"}, {"measurement": "The solution stability: The intact ± SEM at 120 min", "setting": "[2]; pH = 7.4", "value": "87.9 ± 3.4", "unit": "%"}, {"measurement": "The solution stability: The intact ± SEM at 120 min", "setting": "[2]; pH = 9.4", "value": "89.3 ± 1.3", "unit": "%"}]}, {"smiles": "[2H]C([2H])(F)Sc1cc(NC(=O)c2ccccn2)ccc1Cl", "note": "[Compound 15, N-(4-Chloro-3-((fluoromethyl-d2)thio)phenyl)picolinamide]", "values": [{"measurement": "leftward shift of agonist (L-SOP) response curve", "setting": "mGluR4 [6]; at 3.0 μM", "value": 7.5, "unit": "fold"}, {"measurement": "Emax at 3 µM", "setting": "mGluR4 [6]; read-out: Glu Max efficacy", "value": 98.3, "unit": "%"}, {"measurement": "IC50", "setting": "mGluR4 [4]", "value": "3.5 ± 0.5", "unit": "nM"}, {"measurement": "logD", "setting": "[7]", "value": 3.82}, {"measurement": "The plasma stability: The intact ± SEM at 120 (min%)", "setting": "[1]", "value": "84.5 ± 10.2", "unit": "%"}, {"measurement": "microsomal CLint", "setting": "[5]; rat, liver microsomes", "value": 24.2, "unit": "µL/min/mg"}, {"measurement": "The solution stability: The intact ± SEM at 120 min", "setting": "[2]; pH = 5.0", "value": "87.1 ± 0.9", "unit": "%"}, {"measurement": "The solution stability: The intact ± SEM at 120 min", "setting": "[2]; pH = 7.4", "value": "88.3 ± 1.9", "unit": "%"}, {"measurement": "The solution stability: The intact ± SEM at 120 min", "setting": "[2]; pH = 9.4", "value": "84.3 ± 1.8", "unit": "%"}]}, {"smiles": "COc1ccc([C@@H]2Sc3ccccc3N(CCN(C)C)C(=O)[C@@H]2OC(C)=O)cc1", "note": "[Diltiazem]", "values": [{"measurement": "The plasma stability: The intact ± SEM at 120 (min%)", "setting": "[1]", "value": "49.0 ± 10.6", "unit": "%"}, {"measurement": "The solution stability: The intact ± SEM at 120 min", "setting": "[2]; pH = 5.0", "value": "94.7 ± 1.4", "unit": "%"}, {"measurement": "The solution stability: The intact ± SEM at 120 min", "setting": "[2]; pH = 7.4", "value": "99.0 ± 5.7", "unit": "%"}, {"measurement": "The solution stability: The intact ± SEM at 120 min", "setting": "[2]; pH = 9.4", "value": "69.8 ± 2.6", "unit": "%"}]}, {"smiles": "[2H]C([2H])([18F])Sc1cc(NC(=O)c2ccccn2)ccc1Cl", "note": "[[^18F]15, [^18F]-N-(4-chloro-3-((fluoromethyl-d2)thio)phenyl)-picolinamide]", "values": [{"measurement": "time of highest accumulation in the thalamus", "setting": "mGluR4 [8]; after administration of the ligand", "value": "about 2 min"}, {"measurement": "maximum average uptake in the thalamus", "setting": "mGluR4 [8]; time interval 1–10 min after administration", "value": "1.77±0.26", "unit": "% ID/cc"}, {"measurement": "accumulation in brain", "setting": "[9]; at 10 min after iv injection", "value": "0.41±0.18", "unit": "% ID/g"}, {"measurement": "accumulation in heart", "setting": "[9]; at 20 min after iv injection", "value": "0.50±0.08", "unit": "% ID/g"}, {"measurement": "accumulation in liver", "setting": "[9]; at 20 min after iv injection", "value": "1.33±0.12", "unit": "% ID/g"}, {"measurement": "accumulation in lungs", "setting": "[9]; at 20 min after iv injection", "value": "0.58±0.17", "unit": "% ID/g"}, {"measurement": "accumulation in kidneys", "setting": "[9]; at 30 min after iv injection", "value": "0.93±0.57", "unit": "% ID/g"}]}]}
